Screening data as filed in PubChem BioAssay.
C2C12 statin = protects C2C12 myotubes from simvastatin toxicity; ATP luminescence, 48 h; scaled: DMSO 0, geranylgeraniol control 100; rescue of ATP level, % at 7.49 µM; hit rate 0.78% among 330,000;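 active = mean ATP rescue above about 67%, or every replicate alone reaching that limit, limit read from the data, passing the limit was not always enough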;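 also: myotubes were challenged with 10 µM simvastatin during compound exposure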
Xi reactivation = X-chromosome reactivation activator | XiGFP mouse fibroblasts, % GFP-positive cells imaging, 3 d; cells co-treated with 5-aza-dC sensitizer; scaled so ellipticine positive control = 100% | activation, % at 7.58 µM | hit rate 0.055% among 360,000 | AID 743238;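 active = mean normalized replicate activation at least 10% and every replicate at or above 10%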;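 also: 0% = median of on-plate neutral control wells and 100% = ellipticine 6 µM median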
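assay system = SV40-immortalized XiGFP fibroblast cells, line 68-5-11 | buffer or medium = DMEM plus 5-aza-dC sensitizer | doses = single-point pinned compound dosing | times = 3-day compound exposure, then 15 min fixation at room temperature | benchmarks = positive control ellipticine, 6 µM final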
DENV2 CPE = protects cells from dengue virus 2 cytopathic effect. DENV2-infected cells, cytopathic effect rescue, plate reader. CPE inhibition, % at 9.99 µM. hit rate 1.7% among 350,000. AID 651640; in the data active = CPE inhibition above about 20%, passing the limit was not always enough; tested in BHK-21 cells;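 also: 0% = median of neutral control wells and 100% = median of positive control wells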
FGF22 binding = shifts melting point of recombinant human FGF22; Q9HCT0; recombinant FGF22 thermal shift, SYPRO orange fluorescence; percent of sucrose octasulfate shift, DMSO zero; activity (Tm shift, normalised), % at 9.99 µM; hit rate 1.5% among 340,000; AID 651658;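 active = mean Tm shift, scaled 0 neutral to 100 positive control, at about 1.3% or above, every replicate too, limit read from the data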
PglD DTNB = inhibitors of Campylobacter jejuni PglD acetyltransferase. purified PglD enzyme, DTNB colorimetric CoA detection. hit rate 0.098% among 360,000. inhibition, % at 12.5 µM; in the data active = inhibition above about 16%, passing the limit was not always enough
E-sel inducer = induces E-selectin expression in human endothelial cells | P16581 | HUVEC E-selectin immunofluorescence imaging; normalized: neutral wells 0, TNF-alpha wells 100 | activation, % at 7.58 µM | hit rate 0.37% among 260,000 | AID 686992;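 active = mean E-selectin-positive cell signal at least 10% of the positive control, reached in at least 60% of replicates, without over 20% cell loss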
Target sequence (P16581 whole entry, looked up): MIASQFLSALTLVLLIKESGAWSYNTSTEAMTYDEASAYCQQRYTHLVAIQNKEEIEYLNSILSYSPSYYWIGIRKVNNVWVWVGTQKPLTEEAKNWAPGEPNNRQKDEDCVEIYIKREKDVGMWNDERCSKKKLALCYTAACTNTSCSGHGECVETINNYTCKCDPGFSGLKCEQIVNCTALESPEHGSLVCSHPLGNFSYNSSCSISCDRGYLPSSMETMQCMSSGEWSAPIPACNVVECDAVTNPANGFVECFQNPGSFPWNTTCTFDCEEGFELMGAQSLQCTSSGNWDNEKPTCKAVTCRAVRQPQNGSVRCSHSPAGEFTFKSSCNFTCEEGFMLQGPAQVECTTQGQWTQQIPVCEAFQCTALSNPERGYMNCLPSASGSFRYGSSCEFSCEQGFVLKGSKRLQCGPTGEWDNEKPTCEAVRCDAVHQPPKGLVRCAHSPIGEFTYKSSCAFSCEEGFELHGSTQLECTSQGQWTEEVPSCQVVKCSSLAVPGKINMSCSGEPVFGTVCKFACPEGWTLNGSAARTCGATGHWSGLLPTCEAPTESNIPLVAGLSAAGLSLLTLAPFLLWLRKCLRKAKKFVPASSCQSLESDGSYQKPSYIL
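Test system – human umbilical vein endothelial cells (HUVEC), E-selectin induction · Input – 3,000 HUVEC seeded per well · Buffer or medium – EGM-2, gelatin · Compound dosing – single-point compound dose · Detection – immunofluorescence imaging · Measure – percent E-selectin-positive cells · Controls – TNF-alpha high, DMSO low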
Numbers without * were called inactive; ? = inconclusive; / = no result given; ! = not confirmed by another sample. This is a sample that favours compounds with a hit; in the whole collection about 3.3% have one here.

SMILES	C2C12 statin	Xi reactivation	DENV2 CPE	FGF22 binding	PglD DTNB	E-sel inducer
CCC(=O)N1[C@H](CN(C)C(=O)CN2CCOCC2)[C@@H](c2ccccc2)[C@@H]1CO	4.8	-0.1	29.3	/	0.1	0.0
N#C[C@H]1[C@@H](c2ccccc2-c2ccccc2F)[C@H](CO)N1C(=O)C1CC1	/	0.1	25.5*	0.3	/	-0.1
O=C(c1cccc(F)c1)N1CC[C@@H]2[C@@H](CO)Nc3ccc(-c4ccccc4)cc3[C@@H]21	/	0.2	-13.5	/	/	0.2
COc1ccc(CN2CC3(CCN(S(=O)(=O)c4ccc(C)cc4)CC3)c3c([nH]c4cc(OC)ccc34)[C@H]2CO)cc1	/	0.2	-24.1	/	/	-0.4
CCN1CCCC1Cn1cnc2c([nH]c3cccc(Cl)c32)c1=O (configuration not stated)	7.2	/	/	/	-5.5	/
Cc1ccc(S(=O)(=O)N(C)C[C@@H]2OCCCC[C@H](C)Oc3ccc(NS(=O)(=O)c4c(C)noc4C)cc3C(=O)N([C@H](C)CO)C[C@H]2C)cc1	/	0.0	112.4*	-0.4	0.6	/
O=C(Nc1nc(-c2ccccc2)cs1)c1ccc(S(=O)(=O)N2CCc3ccccc32)cc1	-3.8	0.0	?	0.1	-0.7	-0.2
Cc1noc(C)c1NC(=O)N[C@H]1CC[C@H](CC(=O)N2CCN(C)CC2)O[C@@H]1CO	4.7	0.1	-1.0	0.2	3.1	-0.2
C[C@@H]1CN([C@@H](C)CO)C(=O)c2cc(NC(=O)Nc3ccc(F)cc3)ccc2O[C@@H](C)CCCCO[C@H]1CN(C)Cc1ccc2c(c1)OCO2	-204.4	-0.7	22.0*	-0.6	-2.8	0.0
CCCCNc1ccc2c(c1)OC[C@@H](CC(C)C)NS2(=O)=O	/	0.0	-3.5	0.1	/	0.1
Cc1c(CC(=O)NCCC(=O)O)c(=O)oc2cc3occ(-c4ccccc4)c3cc12	1.0	0.2	3.2	-0.2	-0.2	40.1*
C[C@H]1CCCCO[C@H](CN(C)C(=O)Nc2ccc3c(c2)OCO3)[C@@H](C)CN([C@@H](C)CO)C(=O)c2cc(NC(=O)c3ccncc3)ccc2O1	/	0.0	0.8	-0.2	-0.7	-0.2
Cc1nn(C)cc1/C=N/n1nnnc1N	107.0*	/	/	/	1.1	/
CC(C)NC(=O)N(C)C[C@@H]1Oc2c(NC(=O)c3ccc(-c4nccs4)cc3)cccc2C(=O)N([C@@H](C)CO)C[C@@H]1C	/	-0.1	7.8	0.1	4.1	80.8*
CC(C)[C@@H]1COCc2cn(nn2)CC[C@@H](Cc2ccccc2)C(=O)N1	/	-0.1	7.3	0.0	/	-0.1
COc1ccccc1-n1cnc2cc(NCc3ccco3)ccc21	73.3*	/	/	/	4.6	/
Cc1ccc(SCC(=O)Nc2ccc(-c3nc4ccccc4[nH]3)cc2)cc1	-9.2	-0.1	38.0*	0.0	/	/
CCOC(=O)CNC(=O)N(C)[C@H]1C[C@H]2c3[nH]c4ccccc4c3CCN2C(=O)[C@H]1[C@H](C)O	-2.9	/	23.5*	0.3	2.7	-0.1
COC(=O)C1=C(C)NC(=O)/C1=C\c1cc(C)n(-c2ccccc2)c1C	-2.0	0.0	-5.0	43.1*	/	10.4
C[C@@H]1CN([C@H](C)CO)C(=O)Cc2cc(NC(=O)CCCCCC(=O)Nc3ccccc3N)ccc2O[C@@H]1CN(C)Cc1ccc2c(c1)OCO2	62.1	-1.0	9.6	-0.6	2.9	-4.5
Cc1ccc(S(=O)(=O)Nc2ccc3c(c2)CC(=O)N([C@H](C)CO)C[C@H](C)[C@H](CN(C)Cc2ccc(C(=O)O)cc2)O3)cc1	-33.8	-1.0	/	/	/	0.2
C[C@@H]1CN([C@@H](C)CO)C(=O)c2cc(NC(=O)Nc3cccc4ccccc34)ccc2O[C@@H]1CN(C)Cc1ccc(C(=O)Nc2ccccc2N)cc1	136.5*	0.4	?	0.2	-0.5	22.7
COc1ccc(/C=C/C(=O)c2ccc(OC)cc2OC)cc1	-0.4	/	6.7	0.0	7.4	/
COc1cccc(C2c3c(C)nn(-c4ccc([N+](=O)[O-])cc4)c3N=C3C(=O)Nc4ccccc4N32)c1 (configuration not stated)	/	0.3	-5.2	43.3*	/	8.2
COc1ccc(S(=O)(=O)N2CCCCN3[C@H](CO)[C@H](c4ccc(C5=CCCC5)cc4)[C@@H]3C2)cc1	10.6	0.0	141.3*	-0.9	-4.1	-0.1
SMILES	C2C12 statin	Xi reactivation	DENV2 CPE	FGF22 binding	PglD DTNB	E-sel inducer
COC(=O)C(C)Sc1nc2c(cnn2-c2ccc(F)cc2)c(=O)[nH]1 (configuration not stated)	13.8	0.1	0.1	-0.1	-1.1	0.0
Cc1ccccc1CNc1ncnc2cc(Cl)ccc12	3.4	0.1	-3.4	0.2	-1.4	50.7*
C=CCC12C=C(OC)C(=O)OC(OC)(C1O)[C@H](c1ccc3c(c1)OCO3)[C@H]2C (some centres not stated)	-6.7	/	-4.3	0.1	0.8	/
COc1ccc(/C=N/Nc2nc(N3CCCC3)nc(N3CCCC3)n2)cc1	/	0.1	-17.8	0.1	7.0	/
Cc1ccccc1-c1ccc(C2[C@@H]3CN(C(=O)C4CC4)C[C@H]2N3)cc1 (some centres not stated)	/	0.2	27.2*!	/	/	0.5
COCCNC(=O)C1(C)CCCN(C(=O)c2ccccc2)C1 (configuration not stated)	1.1	0.0	32.8*	0.0	2.5	-0.1
Cn1ncc(Cl)c1C(=O)N1CCN(S(=O)(=O)c2ccc(F)cc2)CC1	-1.1	-0.1	?	0.7	4.2	0.1
C/C=C/c1ccc([C@H]2[C@@H](CO)N(C(=O)C3CCC3)[C@@H]2CNC(=O)NC(C)C)cc1	/	0.0	79.6*	/	/	0.5
O=C(c1cccc(Br)c1)N1CCN(c2cnn(-c3ccccc3)c(=O)c2Cl)CC1	/	0.2	-2.9	0.1	/	-0.6
COc1cccc(-c2ccc([C@H]3[C@@H](CO)N4CCCCN(Cc5cncnc5)C[C@H]34)cc2)c1	24.4	0.0	38.3*	-0.2	-7.3	-0.1
O=C(N[C@H]1C=C[C@H](CC(=O)N2CCc3ccccc3C2)O[C@H]1CO)C1CCOCC1	/	-0.4	5.9	/	/	-0.1
C/C=C/c1ccc([C@@H]2[C@H](CO)N(CC3CC3)C23CN(C(=O)COC)C3)cc1	/	0.2	9.7	/	/	0.1
CCc1ccc2[nH]c(=O)c(CN(Cc3ccccc3OC)Cc3nnnn3Cc3ccco3)cc2c1	99.6*	/	/	/	-6.8	/
COc1cc2cc(CCO)oc(=O)c2cc1OC	-8.3	0.8	89.0*	-0.6	1.5	-0.1
Cc1cccc(S(=O)(=O)N[C@@H]2CC[C@@H](CCNC(=O)c3cnccn3)O[C@@H]2CO)c1	10.4	-0.3	30.7*	-0.1	-4.8	-0.3
COc1cc2cc(CCCOC(=O)CCC(=O)O)oc(=O)c2cc1OC	-0.1	-0.1	28.1*	-0.2	2.1	0.2
CCOC(=O)N1CCN(C(=O)c2ccc3c(=O)n(Cc4ccc(Cl)cc4)c(=S)[nH]c3c2)CC1	81.6*	/	/	/	-4.1	/
